From ChEMBL document CHEMBL1687714, “Genetic analysis of fenhexamid-resistant field isolates of the phytopathogenic fungus Botrytis cinerea” (Antimicrob Agents Chemother, 2008)
≈ marks a conversion by molar mass, not a printed value. Calls of active or inactive are those of the source. No cut-off for these calls is given here.

Tests used:
Format in all cases: functional, organism-based
Botrytis cinerea [1] = assay: Antifungal activity against highly fenhexamid-resistant Botrytis cinerea MK5-2 assessed as inhibition of germ tube elongation after 24 hrs; details: MK5-2, 24 h
Botrytis cinerea [2] = assay: Antifungal activity against moderately to slightly fenhexamid-resistant Botrytis cinerea 05-1.27 assessed as inhibition of germ tube elongation after 24 hrs; details: 05-1.27, 24 h
Botrytis cinerea [3] = assay: Antifungal activity against moderately to slightly fenhexamid-resistant Botrytis cinerea 221 assessed as inhibition of germ tube elongation after 24 hrs; details: Botrytis cinerea, 221, 24 h
Botrytis cinerea [4] = assay: Antifungal activity against moderately to slightly fenhexamid-resistant Botrytis cinerea 453a assessed as inhibition of germ tube elongation after 24 hrs
Botrytis cinerea [5] = assay: Antifungal activity against fenhexamid-senistive Botrytis cinerea SAS405 assessed as inhibition of mycelium growth measured over 5 days; details: SAS405, 120 h
Botrytis cinerea [6] = assay: Antifungal activity against fenhexamid-senistive Botrytis cinerea B05.10 assessed as inhibition of mycelium growth measured over 5 days; details: B05.10, 120 h
Botrytis cinerea [7] = assay: Antifungal activity against highly fenhexamid-resistant Botrytis cinerea 05-190 assessed as inhibition of mycelium growth measured over 5 days; details: 05-190, 120 h
Botrytis cinerea [8] = assay: Antifungal activity against highly fenhexamid-resistant Botrytis cinerea 05-221 assessed as inhibition of mycelium growth measured over 5 days; details: 05-221, 120 h
Botrytis cinerea [9] = assay: Antifungal activity against highly fenhexamid-resistant Botrytis cinerea 179 assessed as inhibition of mycelium growth measured over 5 days; details: Botrytis cinerea, 179, 120 h
Botrytis cinerea [10] = assay: Antifungal activity against highly fenhexamid-resistant Botrytis cinerea 223a assessed as inhibition of mycelium growth measured over 5 days; details: 120 h
Botrytis cinerea [11] = assay: Antifungal activity against highly fenhexamid-resistant Botrytis cinerea 223b assessed as inhibition of mycelium growth measured over 5 days; details: 120 h
Botrytis cinerea [12] = assay: Antifungal activity against highly fenhexamid-resistant Botrytis cinerea 264 assessed as inhibition of mycelium growth measured over 5 days; details: Botrytis cinerea, 264, 120 h
Botrytis cinerea [13] = assay: Antifungal activity against highly fenhexamid-resistant Botrytis cinerea 379b assessed as inhibition of mycelium growth measured over 5 days; details: 120 h
Botrytis cinerea [14] = assay: Antifungal activity against highly fenhexamid-resistant Botrytis cinerea 506b assessed as inhibition of mycelium growth measured over 5 days; details: 120 h
Botrytis cinerea [15] = assay: Antifungal activity against highly fenhexamid-resistant Botrytis cinerea 520a assessed as inhibition of mycelium growth measured over 5 days; details: 120 h
Botrytis cinerea [16] = assay: Antifungal activity against moderately to slightly fenhexamid-resistant Botrytis cinerea 05-1.27 assessed as inhibition of mycelium growth measured over 5 days; details: 05-1.27, 120 h
Botrytis cinerea [17] = assay: Antifungal activity against moderately to slightly fenhexamid-resistant Botrytis cinerea 05-ABA assessed as inhibition of mycelium growth measured over 5 days; details: 120 h
Botrytis cinerea [18] = assay: Antifungal activity against moderately to slightly fenhexamid-resistant Botrytis cinerea 57 assessed as inhibition of mycelium growth measured over 5 days; details: Botrytis cinerea, 57, 120 h
Botrytis cinerea [19] = assay: Antifungal activity against moderately to slightly fenhexamid-resistant Botrytis cinerea 452 assessed as inhibition of mycelium growth measured over 5 days; details: Botrytis cinerea, 452, 120 h
Botrytis cinerea [20] = assay: Antifungal activity against moderately to slightly fenhexamid-resistant Botrytis cinerea 453a assessed as inhibition of mycelium growth measured over 5 days; details: 120 h
Botrytis cinerea [21] = assay: Antifungal activity against Botrytis cinerea 1837 expressing erg27 HydR3+ alleles assessed as appearance of dense mycelium up to 20 ug/ml
Method in brief: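 Spores of parental strains were spread on YSS (synthetic complete) medium containing fenhexamid at several concentrations, without hygromycin B. Growth was scored after 7 days at 21°C.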

Botrytis cinerea [22] = assay: Antifungal activity against HydR3 deficient Botrytis cinerea 453 harboring TELerg N369D mutant at 1 ug/ml relative to wild-type
Method in brief: (§1)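 In the dominance test, the recipient strains 453b and 286 were transformed with different erg27 alleles. Spores of the transformants were grown on YSS medium containing fenhexamid at different concentrations and 50 µg ml–1 hygromycin B. Parental strains were grown without hygromycin. Growth was scored after 7 days at 21°C.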

Botrytis cinerea [23] = assay: Antifungal activity against HydR3 deficient Botrytis cinerea 453 harboring TELerg F412I mutant at 1 ug/ml relative to wild-type; method in brief: as §1
Botrytis cinerea [24] = assay: Antifungal activity against HydR3 deficient Botrytis cinerea 453 harboring TELerg N369D mutant at 5 ug/ml relative to wild-type; method in brief: as §1
Botrytis cinerea [25] = assay: Antifungal activity against HydR3 deficient Botrytis cinerea 453 harboring TELerg F412I mutant at 5 ug/ml relative to wild-type; method in brief: as §1
Botrytis cinerea [26] = assay: Antifungal activity against Botrytis cinerea 286 harboring TELerg S336C mutant at 5 ug/ml relative to wild-type; method in brief: as §1
Botrytis cinerea [27] = assay: Antifungal activity against Botrytis cinerea 286 harboring TELerg S336C mutant at 10 ug/ml relative to wild-type; method in brief: as §1
Botrytis cinerea [28] = assay: Antifungal activity against highly fenhexamid-resistant Botrytis cinerea 05-221 assessed as inhibition of germ tube elongation after 24 hrs; details: 05-221, 24 h
Botrytis cinerea [29] = assay: Antifungal activity against highly fenhexamid-resistant Botrytis cinerea 05-AVB assessed as inhibition of germ tube elongation after 24 hrs
Botrytis cinerea [30] = assay: Antifungal activity against highly fenhexamid-resistant Botrytis cinerea 179 assessed as inhibition of germ tube elongation after 24 hrs; details: Botrytis cinerea, 179, 24 h
Botrytis cinerea [31] = assay: Antifungal activity against highly fenhexamid-resistant Botrytis cinerea 214 assessed as inhibition of germ tube elongation after 24 hrs; details: Botrytis cinerea, 214, 24 h
Botrytis cinerea [32] = assay: Antifungal activity against highly fenhexamid-resistant Botrytis cinerea 223a assessed as inhibition of germ tube elongation after 24 hrs
Botrytis cinerea [33] = assay: Antifungal activity against highly fenhexamid-resistant Botrytis cinerea 223b assessed as inhibition of germ tube elongation after 24 hrs
Botrytis cinerea [34] = assay: Antifungal activity against highly fenhexamid-resistant Botrytis cinerea 264 assessed as inhibition of germ tube elongation after 24 hrs; details: Botrytis cinerea, 264, 24 h
Botrytis cinerea [35] = assay: Antifungal activity against highly fenhexamid-resistant Botrytis cinerea 312 assessed as inhibition of germ tube elongation after 24 hrs; details: Botrytis cinerea, 312, 24 h
Botrytis cinerea [36] = assay: Antifungal activity against highly fenhexamid-resistant Botrytis cinerea 440b assessed as inhibition of germ tube elongation after 24 hrs
Botrytis cinerea [37] = assay: Antifungal activity against highly fenhexamid-resistant Botrytis cinerea 506a assessed as inhibition of germ tube elongation after 24 hrs
Botrytis cinerea [38] = assay: Antifungal activity against highly fenhexamid-resistant Botrytis cinerea 506b assessed as inhibition of germ tube elongation after 24 hrs
Botrytis cinerea [39] = assay: Antifungal activity against highly fenhexamid-resistant Botrytis cinerea 520a assessed as inhibition of germ tube elongation after 24 hrs
Botrytis cinerea [40] = assay: Antifungal activity against highly fenhexamid-resistant Botrytis cinerea 520b assessed as inhibition of germ tube elongation after 24 hrs
Botrytis cinerea [41] = assay: Antifungal activity against highly fenhexamid-resistant Botrytis cinerea 533 assessed as inhibition of germ tube elongation after 24 hrs; details: Botrytis cinerea, 533, 24 h
Botrytis cinerea [42] = assay: Antifungal activity against highly fenhexamid-resistant Botrytis cinerea MK3-1 assessed as inhibition of germ tube elongation after 24 hrs; details: MK3-1, 24 h
Botrytis cinerea [43] = assay: Antifungal activity against highly fenhexamid-resistant Botrytis cinerea MK3-36 assessed as inhibition of germ tube elongation after 24 hrs; details: MK3-36, 24 h

CC1(C(=O)Nc2ccc(O)c(Cl)c2Cl)CCCCC1 [FENHEXAMID]
EC50 (Botrytis cinerea [1]): > 5 µg/mL
EC50 (Botrytis cinerea [2]): 2.5 µg/mL (≈ 8.27 µM)
EC50 (Botrytis cinerea [3]): 0.5 µg/mL (≈ 1.65 µM)
EC50 (Botrytis cinerea [4]): 3 µg/mL (≈ 9.93 µM)
EC50 (Botrytis cinerea [5]): < 0.1 µg/mL
EC50 (Botrytis cinerea [6]): < 0.03 µg/mL
EC50 (Botrytis cinerea [7]): > 10 µg/mL
EC50 (Botrytis cinerea [8]): 7 µg/mL (≈ 23.2 µM)
EC50 (Botrytis cinerea [9]): > 10 µg/mL
EC50 (Botrytis cinerea [10]): > 10 µg/mL
EC50 (Botrytis cinerea [11]): > 10 µg/mL
EC50 (Botrytis cinerea [12]): > 10 µg/mL
EC50 (Botrytis cinerea [13]): > 10 µg/mL
EC50 (Botrytis cinerea [14]): > 10 µg/mL
EC50 (Botrytis cinerea [15]): 3 µg/mL (≈ 9.93 µM)
EC50 (Botrytis cinerea [16]): 0.2 µg/mL (≈ 0.662 µM)
EC50 (Botrytis cinerea [17]): 0.2 µg/mL (≈ 0.662 µM)
EC50 (Botrytis cinerea [18]): < 0.3 µg/mL
EC50 (Botrytis cinerea [19]): 1.5 µg/mL (≈ 4.96 µM)
EC50 (Botrytis cinerea [20]): 2 µg/mL (≈ 6.62 µM)
Activity (Botrytis cinerea [21]): inactive
Activity (Botrytis cinerea [22]): inactive
Activity (Botrytis cinerea [23]): inactive
Activity (Botrytis cinerea [24]): inactive
Activity (Botrytis cinerea [25]): inactive
Activity (Botrytis cinerea [26]): inactive
Activity (Botrytis cinerea [27]): inactive
EC50 (Botrytis cinerea [28]): > 10 µg/mL
EC50 (Botrytis cinerea [29]): > 10 µg/mL
EC50 (Botrytis cinerea [30]): > 10 µg/mL
EC50 (Botrytis cinerea [31]): 10 µg/mL (≈ 33.1 µM)
EC50 (Botrytis cinerea [32]): > 10 µg/mL
EC50 (Botrytis cinerea [33]): > 10 µg/mL
EC50 (Botrytis cinerea [34]): > 10 µg/mL
EC50 (Botrytis cinerea [35]): > 10 µg/mL
EC50 (Botrytis cinerea [36]): > 10 µg/mL
EC50 (Botrytis cinerea [37]): > 10 µg/mL
EC50 (Botrytis cinerea [38]): > 10 µg/mL
EC50 (Botrytis cinerea [39]): 10 µg/mL (≈ 33.1 µM)
EC50 (Botrytis cinerea [40]): 8 µg/mL (≈ 26.5 µM)
EC50 (Botrytis cinerea [41]): > 10 µg/mL
EC50 (Botrytis cinerea [42]): > 5 µg/mL
EC50 (Botrytis cinerea [43]): > 5 µg/mL
